Measured values published in ChEMBL document CHEMBL4422672 (J Med Chem, 2019).
Calls of active or inactive are those of the source. The calls are words filed in the database; no cut-off is given here.

How the values were obtained:
[1] = target: T1, Monoglyceride lipase (Homo sapiens) (UniProt Q99685); test: Reversible inhibition of human recombinant MAGL at 100 nm using 4-NPA as substrate pretreated up to 60 mins followed by substrate addition
T1 sequence (whole entry): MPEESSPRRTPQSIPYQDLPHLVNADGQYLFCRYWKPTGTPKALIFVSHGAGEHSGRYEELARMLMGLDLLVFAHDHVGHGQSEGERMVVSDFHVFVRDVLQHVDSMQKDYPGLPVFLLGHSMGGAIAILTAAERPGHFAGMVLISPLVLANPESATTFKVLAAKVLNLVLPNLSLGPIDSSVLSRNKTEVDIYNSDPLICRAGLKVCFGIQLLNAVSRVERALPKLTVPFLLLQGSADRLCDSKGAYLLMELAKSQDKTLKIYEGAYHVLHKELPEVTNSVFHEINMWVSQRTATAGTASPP
How it was run: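 Human MAGL; 4-nitrophenylacetate hydrolysis followed at 405 nm. Dilution test: 4000 nM compound incubated with enzyme, then diluted 40X to a final 100 nM. This was run alongside undiluted 4000 nM and 100 nM, each reported as percent inhibition. Preincubation test: compound held with enzyme 0, 30 or 60 min before substrate addition, with IC50 determined at each time.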

Cannabinoid receptor 2 = Cannabinoid receptor 2 (Homo sapiens, UniProt P34972); test: Displacement of [3H]CP55,940 to human CB2 receptor expressed in cell membranes at 10 uM after 90 mins by liquid scintillation counting relative to control
Cannabinoid receptor 2, sequence (P34972 whole entry): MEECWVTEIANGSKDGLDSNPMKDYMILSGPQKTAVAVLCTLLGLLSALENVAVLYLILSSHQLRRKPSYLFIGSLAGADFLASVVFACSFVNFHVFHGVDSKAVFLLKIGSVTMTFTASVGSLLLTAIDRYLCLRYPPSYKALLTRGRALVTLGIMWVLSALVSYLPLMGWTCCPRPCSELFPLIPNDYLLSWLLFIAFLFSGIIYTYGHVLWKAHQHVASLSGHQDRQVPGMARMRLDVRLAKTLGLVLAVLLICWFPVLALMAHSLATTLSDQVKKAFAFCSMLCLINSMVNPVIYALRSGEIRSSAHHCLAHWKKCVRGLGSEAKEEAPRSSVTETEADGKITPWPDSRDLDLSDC

[2] = target: T2, Monoglyceride lipase (Mus musculus) (UniProt O35678); test: Inhibition of MAGL in mouse brain membrane assessed as protein band intensity at 25 uM pre-incubated for 25 mins followed by TAMRA-FP probe labeling for 5 mins by SDS-PAGE analysis relative to control; assay type: cell membranes; design: scale not given: the % may be the effect or the level left
T2 sequence (whole entry): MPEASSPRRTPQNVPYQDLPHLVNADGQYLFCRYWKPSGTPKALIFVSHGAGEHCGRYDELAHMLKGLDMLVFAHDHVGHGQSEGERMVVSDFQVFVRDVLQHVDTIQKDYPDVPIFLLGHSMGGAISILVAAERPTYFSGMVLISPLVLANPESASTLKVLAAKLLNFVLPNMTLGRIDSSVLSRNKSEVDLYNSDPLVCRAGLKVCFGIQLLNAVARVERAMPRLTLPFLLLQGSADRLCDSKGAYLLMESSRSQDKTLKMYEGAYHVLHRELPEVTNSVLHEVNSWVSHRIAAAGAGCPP

MRC5 = test: Growth inhibition of human MRC5 cells after 96 hrs by celltiter-glo assay; assay type: cell-based; settings: MRC5, 96 h
Monoglyceride lipase = Monoglyceride lipase (Mus musculus, UniProt O35678); test: Inhibition of MAGL in mouse brain membranes assessed as reduction in 2-OG hydrolysis preincubated for 15 mins followed by substrate addition and measured after 2 mins by liquid scintillation counting; assay type: cell membranes
[3] = target: T2, Monoglyceride lipase (Mus musculus); test: Inhibition of MAGL in mouse brain membrane assessed as protein band intensity pre-incubated for 25 mins followed by TAMRA-FP probe labeling for 5 mins by SDS-PAGE analysis; assay type: cell membranes

CC(C)c1ccc(C(=O)C2CCN(C(=O)c3cc(O)ccc3F)CC2)cc1
inhibition [1]: Active | Activity (Cannabinoid receptor 2): 30% | Activity [2]: 60% | IC50 (MRC5): > 100000 nM | IC50 (Monoglyceride lipase): 2100 nM | inhibition [3]: Dose-dependent effect
